Only some compounds are listed: those with a hit (about 1.2% of all), similar ones and a draw of the others.
Diaphorase act = activates diaphorase or chemically reduces, flagging diaphorase assay artifacts; Diaphorase/resazurin coupled assay, resorufin fluorescence, 16 min; stronger effect = higher value; 1 = vehicle wells, 0 = NADH-free wells; activation factor at 20 µM; 0.005% of 190,000 active;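 active = diaphorase activity raised at least twofold by the compound at 20 µM; inactive = activation factor below 2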
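Test system: Clostridium kluyveri diaphorase, purified enzyme; input: enzyme 0.07 U/mL final; buffer or medium: 50 mM HEPES pH 7.4 with 4.542 mM MgCl2, 0.005% Tween 20; also added: 0.114 mM NADH and 0.1 mM resazurin, final amounts; schedule: 16 min enzyme reaction, ambient temperature; technique: fluorescence of resorufin, 544 nm excitation, 590 nm emission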
G6PDH CS = inhibits Leuconostoc G6PDH, flagging false hits in G6PDH-based assays. Purified L. mesenteroides G6PDH, diaphorase/resazurin coupled fluorescence, 45 min. inhibition, % at 5 µM. 0.12% of 200,000 active; in the data active = inhibition above about 50%
HKDC1 inhibitor = inhibitors of human hexokinase HKDC1; AID 493160; Q2TB90; recombinant HKDC1, G6PDH/diaphorase resazurin coupled fluorescence; 0.16% of 340,000 active; inhibition, % at 20 µM;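 active = inhibition above about 35% when tested at 20 µM, limit read from the data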
Target sequence (Q2TB90 whole entry, looked up): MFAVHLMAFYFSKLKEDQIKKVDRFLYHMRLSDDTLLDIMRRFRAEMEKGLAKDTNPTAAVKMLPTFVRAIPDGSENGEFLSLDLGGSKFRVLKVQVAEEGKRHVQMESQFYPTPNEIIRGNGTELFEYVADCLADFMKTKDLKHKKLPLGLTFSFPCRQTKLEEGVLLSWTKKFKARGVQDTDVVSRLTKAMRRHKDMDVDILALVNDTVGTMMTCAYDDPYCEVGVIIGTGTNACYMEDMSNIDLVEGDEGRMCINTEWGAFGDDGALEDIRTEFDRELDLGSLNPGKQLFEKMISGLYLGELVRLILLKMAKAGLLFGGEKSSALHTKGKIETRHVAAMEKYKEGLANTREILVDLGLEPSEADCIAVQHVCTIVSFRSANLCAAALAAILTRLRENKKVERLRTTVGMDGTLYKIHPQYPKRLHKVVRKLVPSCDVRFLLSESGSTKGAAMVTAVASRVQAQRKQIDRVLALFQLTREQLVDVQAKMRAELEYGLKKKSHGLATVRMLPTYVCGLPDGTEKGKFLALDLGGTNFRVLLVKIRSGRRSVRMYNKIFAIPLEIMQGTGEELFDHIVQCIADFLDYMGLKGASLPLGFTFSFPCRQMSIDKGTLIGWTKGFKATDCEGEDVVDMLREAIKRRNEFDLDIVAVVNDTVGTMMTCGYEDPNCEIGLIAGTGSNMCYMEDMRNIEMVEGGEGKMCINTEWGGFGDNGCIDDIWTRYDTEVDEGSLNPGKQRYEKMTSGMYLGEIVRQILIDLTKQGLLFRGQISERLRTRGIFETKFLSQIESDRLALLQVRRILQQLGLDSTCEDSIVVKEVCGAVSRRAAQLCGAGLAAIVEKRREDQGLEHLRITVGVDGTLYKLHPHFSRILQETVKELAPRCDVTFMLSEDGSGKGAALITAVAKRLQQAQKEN
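Test system: Recombinant HKDC1 (HK5) hexokinase enzyme, produced in-house | Input: HKDC1 at 5 µg/mL | Buffer or medium: Tris pH 8.0 buffer with MgCl2, Tween-20, BSA, BME | Schedule: 90 min reaction incubation at room temperature, dark | Technique: Resazurin-to-resorufin fluorescence via G6PDH and diaphorase coupling, 525/613 nm | Controls: DMSO wells with and without enzyme mix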
Diaph inh CS = diaphorase inhibition or chemical oxidation counter-screen. diaphorase resazurin-to-resorufin fluorescence, NADH, 16 min; bacterial (C. kluyveri) enzyme, not human. inhibition, % at 20 µM. 0.69% of 190,000 active. AID 1217;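 active = primary screen inhibition at 20 µM above a set limit, cut at about 50% in these data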
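Assay system: diaphorase enzyme from Clostridium kluyveri; Input: enzyme working solution with 0.14 U/mL diaphorase; Timing: 16 min at room temperature; Technique: resorufin fluorescence, excitation 544 nm, emission 590 nm; Benchmarks: positive control minus NADH, DMSO neutral control.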
PfG6PD inh = PfG6PD (Plasmodium falciparum) enzyme inhibition | PfGluPho enzyme, NADPH resazurin-diaphorase fluorescence | inhibition, % at 20 µM | 0.78% of 350,000 active | AID 504690;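 active = inhibition reaching at least a set limit at 20 µM in the primary screen, cut at about 59% in these data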
Numbers stand for hits; – = inactive; · = no result shown.

SMILES	Diaphorase act	G6PDH CS	HKDC1 inhibitor	Diaph inh CS	PfG6PD inh
CCOc1c(Cl)cc(CNc2ccc(S(N)(=O)=O)cc2)cc1OC	–	–	–	–	–
C=CCSC1=N/C(=C\c2cc(OCC)c(OC(C)=O)c([N+](=O)[O-])c2)C(=O)S1	–	–	–	57	–
Cc1ccc(O)c(NC(=O)CSc2n[nH]c(-c3ccccc3)n2)c1	·	·	–	·	–
CCn1c(C)c(C(C)=O)c(N2CCN(c3ccccn3)CC2)nc1=S	–	–	–	62.5	–
CCOC(=O)c1c(NC(C)=O)sc2c1CCC(C=O)=C2Sc1ccccc1	–	–	–	–	–
CCCCCC(=O)Nc1ccc(S(=O)(=O)Nc2nccc(C)n2)cc1	–	–	–	–	–
Cc1cc(C)nc(Sc2ccc(C=O)cc2[N+](=O)[O-])n1	–	–	–	–	–
CC(=O)Oc1ccccc1C(=O)Nc1ccccc1	·	·	–	·	–
Cc1ccc(C(=O)N/C(=C\c2ccccc2F)c2nc(=S)[nH][nH]2)cc1	–	–	–	51	–
CCOc1ccc(CNC(=S)Nc2ccccc2)cc1Cl	·	·	–	·	–
c1ccc(-c2cc(N3CCCCCC3)n[nH]2)cc1	–	–	–	59	–
CCn1c(SCC(=O)Nc2cccc(NC(C)=O)c2)nnc1-c1ccco1	·	·	–	·	–
COc1ccc(N2CCC(CNC(=O)Nc3cccc(OC)c3)C2)cc1 (configuration not stated)	–	–	–	56.8	–
O=C(Nc1cccn(Cc2cccc(F)c2)c1=O)NC1CCCCC1	–	–	–	50	–
CN(C)c1cc(N/N=C/c2ccc(Cl)cc2)nc(N(C)C)n1	–	–	–	54.5	–
Nc1ccc(N2CCCCC2)cc1N1CCCCC1	–	–	–	57	–
O=C(Nc1cc(C(F)(F)F)ccc1N1CCCCC1)C1=COCCO1	·	·	·	·	–
CCn1c(SCC(=O)Nc2ccc3c(c2)c2ccccc2n3CC)nnc1-c1ccco1	–	–	–	–	76
Cc1ccc2nc3c(cc(S(=O)(=O)c4ccccc4)c(=N)n3Cc3ccco3)c(=O)n2c1	–	–	–	52	–
COc1ccc(N2C[C@H](CSC)[C@@H](CC(=O)Nc3ccccc3)C2=O)cc1	·	·	·	·	–
Cc1snc(SCC(=O)c2ccc([N+](=O)[O-])cc2)c1C#N	–	–	–	–	62
CCOc1c(Cl)cc(CNc2ccc(N3CCCC3)cc2)cc1OC	–	–	–	74.4	–
Cc1ccc(/C=C(\NC(=O)c2ccc(C)cc2)c2nc(=S)[nH][nH]2)cc1	–	–	–	–	–
C[C@@H]1CN([C@H](C)CO)C(=O)c2cc(-c3ccccc3)cnc2O[C@@H]1CN(C)C(=O)C1CCOCC1	·	·	·	·	–
Cc1ccc(Nc2c(-c3ccc(C)o3)nc3cnccn23)cc1	–	–	–	–	69
SMILES	Diaphorase act	G6PDH CS	HKDC1 inhibitor	Diaph inh CS	PfG6PD inh
CNC(=S)N(CCCn1ccnc1)Cc1c(F)cccc1Cl	·	·	–	·	–
Cc1ncc(CO)c(/C=N/NC(=O)c2cc(O)c(O)c(O)c2)c1O	–	–	·	60	·
Cc1ccc(S(=O)(=O)/N=C2/C=C(Sc3ncn[nH]3)C(=O)c3ccccc32)c(C)c1	–	–	·	69.0	·
CC1=C2C3OC(=O)C(C)C3CCC2(C)C=C(Cl)C1=O (configuration not stated)	·	·	·	·	–
COc1ccc(-c2csc(/C(C#N)=C\c3ccc(O)c([N+](=O)[O-])c3)n2)cc1OC	·	·	–	·	–
CCC(C(=O)Nc1sc(C(N)=O)c(C)c1C(=O)OC)c1ccccc1 (configuration not stated)	–	–	–	–	–
CN(C)NC(=S)NC(=O)C12CC3CC(CC(C3)C1)C2	–	–	–	–	–
CC(=O)c1c(N2CCCC2)nc(=S)n(-c2ccccc2)c1C	–	–	–	54.2	–
CC1=NOC(=O)/C1=C/c1ccc(-c2ccc(Cl)cc2)o1	–	–	·	–	·
Cc1ccc(S(=O)(=O)N2CCCOC2CNC(=O)C(=O)NCc2cccs2)cc1 (configuration not stated)	–	–	–	–	–
CSc1ccccc1C(=O)OCC(=O)Nc1c(C)n(C)n(-c2ccccc2)c1=O	·	·	·	·	–
CCN(CC)c1ccc(C(=O)Nc2cccc(F)c2)cc1	–	–	–	–	–
CCCN(CCC)C(=O)c1cc([N+](=O)[O-])cc2c1-c1ccc([N+](=O)[O-])cc1C2=C(C#N)C#N	·	·	41	·	–
COc1cccc2cc(-c3ccnc(=S)[nH]3)oc12	–	–	·	57.5	·
CN1C=CC(C(C(N)=O)c2ccccc2)c2ccccc21 (configuration not stated)	·	·	·	·	–
O=C1NC(Cc2ccc(O)cc2)c2nc3ccc(F)cc3c(=O)n2-c2ncccc21 (configuration not stated)	·	·	·	·	–
CC(C)CNC1=CC(=O)CC(c2ccco2)C1 (configuration not stated)	–	–	–	61	–
N#C/C(=C/c1ccc(-c2cc(C(=O)O)cc(C(=O)O)c2)o1)c1nc2ccccc2s1	–	–	·	61	·
O=Cc1ccc(Sc2nnc(-c3ccccc3)o2)c([N+](=O)[O-])c1	–	–	43	–	94
COc1ccc(CSCC(=O)N/N=C/c2ccc(OCC(=O)NCc3ccco3)cc2)cc1	–	–	–	–	–
COc1cccc(CNc2ccc(N3CCC(C)CC3)cc2)c1OC	–	–	–	63.3	–
O=C(c1c[nH]c(C(=O)C(Cl)(Cl)Cl)c1)c1ccc(F)cc1Cl	–	–	–	59.8	–
COC(=O)C1(C)CCCC2(C)c3cc(OC)ccc3C(=O)C(Br)C12 (configuration not stated)	·	·	·	·	–
